# In ChEMBL document CHEMBL4689842, “EUbOPEN Chemogenomics Library wave 1” (2021):
# Test system: HEK-293T
# Assay: Multiplex assay against HEK293T;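 for Population Tubulin-Different-Phenotype (%): share of the cells with healthy nuclei that show this phenotype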
# Type: toxicity, cell-based
# Details: human
# Summary of the method: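 Phenotypes for tubulin, mitochondrial mass and membrane permeability are expressed as per cents of healthy-nucleus cells. Cells were stained live at seeding with Hoechst33342, BioTracker Green Microtubule Cytoskeleton Dye, MitoTracker Red and Annexin V Alexa Fluor 680, then imaged after compound addition on a CQ1 microscope at 37°C and 5% CO2. Machine-learning gating in CellPathfinder separated Hoechst high-intensity objects from normal cells, divided normal cells by nuclear state (healthy, pyknosed, fragmented) and divided pyknosed cells into mitotic or apoptotic.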
# [1] = 12 h, 1 µM, compound concentration 1 uM, replicate 1
# [2] = 12 h, 1 µM, compound concentration 1 uM, replicate 2
# [3] = 12 h, 10 µM, compound concentration 10 uM, replicate 1
# [4] = 12 h, 10 µM, compound concentration 10 uM, replicate 2
# [5] = 24 h, 1 µM, compound concentration 1 uM, replicate 1
# [6] = 24 h, 1 µM, compound concentration 1 uM, replicate 2
# [7] = 24 h, 10 µM, compound concentration 10 uM, replicate 1
# [8] = 24 h, 10 µM, compound concentration 10 uM, replicate 2
# [9] = 48 h, 1 µM, compound concentration 1 uM, replicate 1
# [10] = 48 h, 1 µM, compound concentration 1 uM, replicate 2
# [11] = 48 h, 10 µM, compound concentration 10 uM, replicate 1
# [12] = 48 h, 10 µM, compound concentration 10 uM, replicate 2
structure (smiles),measurement,setting,value
COc1cc(Nc2nccc(-c3cnn4nc(OC)ccc34)n2)cc(C(F)(F)F)c1,Population Apoptotic (%),[1],47%
same,Population Fragmented Nuclei (%),[1],16%
same,Population Healthy Nuclei (%),[1],19%
same,Population Hoechst High Intensity Objects (%),[1],13%
same,Population Membrane Permeable-Phenotype (%),[1],2%
same,Population Mitochondria Different-Phenotype (%),[1],77%
same,Population Mitotic Cells (%),[1],52%
same,Population Normal (%),[1],86%
same,Population Pyknosed Nuclei (%),[1],64%
same,Population Tubulin-Different-Phenotype (%),[1],30%
same,Total Cell Count,[1],214
same,Population Apoptotic (%),[2],7%
same,Population Fragmented Nuclei (%),[2],6%
same,Population Healthy Nuclei (%),[2],44%
same,Population Hoechst High Intensity Objects (%),[2],1%
same,Population Membrane Permeable-Phenotype (%),[2],11%
same,Population Mitochondria Different-Phenotype (%),[2],14%
same,Population Mitotic Cells (%),[2],92%
same,Population Normal (%),[2],98%
same,Population Pyknosed Nuclei (%),[2],48%
same,Population Tubulin-Different-Phenotype (%),[2],17%
same,Total Cell Count,[2],192
same,Population Apoptotic (%),[3],68%
same,Population Fragmented Nuclei (%),[3],33%
same,Population Healthy Nuclei (%),[3],21%
same,Population Hoechst High Intensity Objects (%),[3],24%
same,Population Membrane Permeable-Phenotype (%),[3],7%
same,Population Mitochondria Different-Phenotype (%),[3],86%
same,Population Mitotic Cells (%),[3],31%
same,Population Normal (%),[3],75%
same,Population Pyknosed Nuclei (%),[3],44%
same,Population Tubulin-Different-Phenotype (%),[3],36%
same,Total Cell Count,[3],317
same,Population Apoptotic (%),[4],21%
same,Population Fragmented Nuclei (%),[4],6%
same,Population Healthy Nuclei (%),[4],34%
same,Population Hoechst High Intensity Objects (%),[4],11%
same,Population Membrane Permeable-Phenotype (%),[4],4%
same,Population Mitochondria Different-Phenotype (%),[4],37%
same,Population Mitotic Cells (%),[4],78%
same,Population Normal (%),[4],88%
same,Population Pyknosed Nuclei (%),[4],59%
same,Population Tubulin-Different-Phenotype (%),[4],33%
same,Total Cell Count,[4],275
same,Population Apoptotic (%),[5],47%
same,Population Fragmented Nuclei (%),[5],16%
same,Population Healthy Nuclei (%),[5],22%
same,Population Hoechst High Intensity Objects (%),[5],20%
same,Population Membrane Permeable-Phenotype (%),[5],2%
same,Population Mitochondria Different-Phenotype (%),[5],76%
same,Population Mitotic Cells (%),[5],52%
same,Population Normal (%),[5],79%
same,Population Pyknosed Nuclei (%),[5],61%
same,Population Tubulin-Different-Phenotype (%),[5],35%
same,Total Cell Count,[5],221
same,Population Apoptotic (%),[6],8%
same,Population Fragmented Nuclei (%),[6],6%
same,Population Healthy Nuclei (%),[6],65%
same,Population Hoechst High Intensity Objects (%),[6],3%
same,Population Membrane Permeable-Phenotype (%),[6],9%
same,Population Mitochondria Different-Phenotype (%),[6],11%
same,Population Mitotic Cells (%),[6],91%
same,Population Normal (%),[6],96%
same,Population Pyknosed Nuclei (%),[6],27%
same,Population Tubulin-Different-Phenotype (%),[6],17%
same,Total Cell Count,[6],252
same,Population Apoptotic (%),[7],75%
same,Population Fragmented Nuclei (%),[7],33%
same,Population Healthy Nuclei (%),[7],20%
same,Population Hoechst High Intensity Objects (%),[7],23%
same,Population Membrane Permeable-Phenotype (%),[7],1%
same,Population Mitochondria Different-Phenotype (%),[7],84%
same,Population Mitotic Cells (%),[7],24%
same,Population Normal (%),[7],76%
same,Population Pyknosed Nuclei (%),[7],46%
same,Population Tubulin-Different-Phenotype (%),[7],39%
same,Total Cell Count,[7],330
same,Population Apoptotic (%),[8],23%
same,Population Fragmented Nuclei (%),[8],7%
same,Population Healthy Nuclei (%),[8],55%
same,Population Hoechst High Intensity Objects (%),[8],13%
same,Population Membrane Permeable-Phenotype (%),[8],4%
same,Population Mitochondria Different-Phenotype (%),[8],45%
same,Population Mitotic Cells (%),[8],76%
same,Population Normal (%),[8],86%
same,Population Pyknosed Nuclei (%),[8],36%
same,Population Tubulin-Different-Phenotype (%),[8],42%
same,Total Cell Count,[8],293
same,Population Apoptotic (%),[9],62%
same,Population Fragmented Nuclei (%),[9],18%
same,Population Healthy Nuclei (%),[9],25%
same,Population Hoechst High Intensity Objects (%),[9],21%
same,Population Membrane Permeable-Phenotype (%),[9],2%
same,Population Mitochondria Different-Phenotype (%),[9],41%
same,Population Mitotic Cells (%),[9],37%
same,Population Normal (%),[9],78%
same,Population Pyknosed Nuclei (%),[9],56%
same,Population Tubulin-Different-Phenotype (%),[9],18%
same,Total Cell Count,[9],219
same,Population Apoptotic (%),[10],4%
same,Population Fragmented Nuclei (%),[10],5%
same,Population Healthy Nuclei (%),[10],83%
same,Population Hoechst High Intensity Objects (%),[10],3%
same,Population Membrane Permeable-Phenotype (%),[10],5%
same,Population Mitochondria Different-Phenotype (%),[10],6%
same,Population Mitotic Cells (%),[10],95%
same,Population Normal (%),[10],96%
same,Population Pyknosed Nuclei (%),[10],10%
same,Total Cell Count,[10],465
same,Population Apoptotic (%),[11],74%
same,Population Fragmented Nuclei (%),[11],39%
same,Population Healthy Nuclei (%),[11],24%
same,Population Hoechst High Intensity Objects (%),[11],25%
same,Population Membrane Permeable-Phenotype (%),[11],0%
same,Population Mitochondria Different-Phenotype (%),[11],86%
same,Population Mitotic Cells (%),[11],25%
same,Population Normal (%),[11],74%
same,Population Pyknosed Nuclei (%),[11],36%
same,Population Tubulin-Different-Phenotype (%),[11],56%
same,Total Cell Count,[11],331
same,Population Apoptotic (%),[12],42%
same,Population Fragmented Nuclei (%),[12],7%
same,Population Healthy Nuclei (%),[12],63%
same,Population Hoechst High Intensity Objects (%),[12],9%
same,Population Membrane Permeable-Phenotype (%),[12],2%
same,Population Mitochondria Different-Phenotype (%),[12],35%
same,Population Mitotic Cells (%),[12],57%
same,Population Normal (%),[12],90%
same,Population Pyknosed Nuclei (%),[12],28%
same,Population Tubulin-Different-Phenotype (%),[12],39%
same,Total Cell Count,[12],297
Cc1ccccc1C(c1ccccc1C)N1C2CCC1CC(O)(c1ccccc1)C2 (centres undefined),Population Apoptotic (%),[1],48%
same,Population Healthy Nuclei (%),[1],40%
same,Population Mitotic Cells (%),[1],51%
same,Population Normal (%),[1],82%
same,Population Pyknosed Nuclei (%),[1],48%
same,Total Cell Count,[1],233
same,Population Apoptotic (%),[2],13%
same,Population Healthy Nuclei (%),[2],39%
same,Population Mitotic Cells (%),[2],86%
same,Population Normal (%),[2],94%
same,Population Pyknosed Nuclei (%),[2],55%
same,Total Cell Count,[2],261
same,Population Apoptotic (%),[3],53%
same,Population Healthy Nuclei (%),[3],36%
same,Population Mitotic Cells (%),[3],46%
same,Population Normal (%),[3],88%
same,Population Pyknosed Nuclei (%),[3],54%
same,Total Cell Count,[3],350
same,Population Healthy Nuclei (%),[4],26%
same,Population Mitotic Cells (%),[4],78%
same,Population Normal (%),[4],96%
same,Population Pyknosed Nuclei (%),[4],69%
same,Total Cell Count,[4],210
same,Population Apoptotic (%),[5],43%
same,Population Healthy Nuclei (%),[5],45%
same,Population Mitotic Cells (%),[5],56%
same,Population Normal (%),[5],82%
same,Population Pyknosed Nuclei (%),[5],40%
same,Total Cell Count,[5],254
same,Population Apoptotic (%),[6],13%
same,Population Healthy Nuclei (%),[6],61%
same,Population Mitotic Cells (%),[6],86%
same,Population Normal (%),[6],98%
same,Population Pyknosed Nuclei (%),[6],32%
same,Total Cell Count,[6],355
same,Population Apoptotic (%),[7],49%
same,Population Healthy Nuclei (%),[7],42%
same,Population Mitotic Cells (%),[7],50%
same,Population Normal (%),[7],91%
same,Population Pyknosed Nuclei (%),[7],48%
same,Total Cell Count,[7],339
same,Population Healthy Nuclei (%),[8],43%
same,Population Mitotic Cells (%),[8],68%
same,Population Normal (%),[8],95%
same,Population Pyknosed Nuclei (%),[8],53%
same,Total Cell Count,[8],229
same,Population Healthy Nuclei (%),[9],49%
same,Population Mitotic Cells (%),[9],68%
same,Population Normal (%),[9],87%
same,Population Pyknosed Nuclei (%),[9],28%
same,Total Cell Count,[9],301
same,Population Healthy Nuclei (%),[10],85%
same,Population Mitotic Cells (%),[10],87%
same,Population Normal (%),[10],98%
same,Population Pyknosed Nuclei (%),[10],10%
same,Total Cell Count,[10],568
same,Population Apoptotic (%),[11],50%
same,Population Healthy Nuclei (%),[11],45%
same,Population Mitotic Cells (%),[11],49%
same,Population Normal (%),[11],91%
same,Population Pyknosed Nuclei (%),[11],42%
same,Total Cell Count,[11],372
same,Population Apoptotic (%),[12],23%
same,Population Healthy Nuclei (%),[12],72%
same,Population Mitotic Cells (%),[12],76%
same,Population Normal (%),[12],97%
same,Population Pyknosed Nuclei (%),[12],24%
same,Total Cell Count,[12],302
